Reference: ChEMBL document CHEMBL1142153, “Pharmacokinetics and disposition of CS-023 (RO4908463), a novel parenteral carbapenem, in animals” (Antimicrob Agents Chemother, 2007)

Assays:
Rattus norvegicus [1] = assay: Urinary excretion in rat assessed as radioactivity at 10 mg/kg, iv after 24 h; assay type: ADME, organism-based, Urine; set-up: dose 10 mg/kg, route intravenous; settings: in vivo
How it was run: (§1)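 Rats were dosed i.v. via the tail vein with [14C]CS-023 at 10 mg/kg (4.58 MBq/kg) in saline, then kept in individual metabolic cages for separate urine and feces collection over 7 days. Samples up to 24 h were collected at around 4°C into 0.5 M MOPS pH 6.0, and feces were homogenized. Radioactivity was measured by liquid scintillation counting. Parent drug and metabolite were apportioned by silica TLC (3% NaCl:acetonitrile 2:1) with imaging-plate analysis. n=4.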

Rattus norvegicus [2] = assay: Fecal excretion in rat assessed as radioactivity at 10 mg/kg, iv after 24 h; assay type: ADME, organism-based; set-up: dose 10 mg/kg, route intravenous; settings: in vivo; how it was run: as §1
[3] = Protein binding in rat serum at 20 ug/ml; assay type: ADME, cell-free; settings: read-out: PPB (converted)
How it was run: (§2)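 Serum was spiked with CS-023 in water to a final 20 or 100 µg/ml and incubated for 5 min at 37°C. It was then ultrafiltered by centrifugation at 2,000 x g for 10 min at room temperature. Drug in serum before filtration (Ct) and in the filtrate (Cf) was measured by HPLC-UV. Bound % = (Ct − Cf)/Ct × 100; n=4.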

[4] = Protein binding in rat serum at 100 ug/ml; assay type: ADME, cell-free; settings: read-out: PPB (converted); how it was run: as §2
[5] = Protein binding in dog serum at 20 ug/ml; assay type: ADME, cell-free, Canis lupus familiaris; settings: read-out: PPB; how it was run: as §2
[6] = Protein binding in dog serum at 100 ug/ml; assay type: ADME, cell-free, Canis lupus familiaris; settings: read-out: PPB (converted); how it was run: as §2
[7] = Half life in rat at 10 mg/kg, iv; assay type: ADME, organism-based; set-up: dose 10 mg/kg, route intravenous; settings: in vivo
How it was run: (§3)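 Rats received CS-023 in saline by tail-vein bolus at 10, 25 or 50 mg/kg; jugular blood was drawn serially. Plasma mixed with an equal volume of 500 mM MOPS pH 6.0 containing internal standard, then HPLC with UV at 304 nm (linear 1–500 µg/ml). Log-linear terminal kel gave t1/2; AUC by trapezoidal rule + Clast/kel; CL = dose/AUC0-inf. n=3.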

[8] = Half life in rat at 25 mg/kg, iv; assay type: ADME, organism-based; set-up: dose 25 mg/kg, route intravenous; settings: in vivo; how it was run: as §3
[9] = Half life in rat at 50 mg/kg, iv; assay type: ADME, organism-based; set-up: dose 50 mg/kg, route intravenous; settings: in vivo; how it was run: as §3
[10] = Half life in dog at 5 mg/kg, iv; assay type: ADME, organism-based, Canis lupus familiaris; set-up: dose 5 mg/kg, route intravenous; settings: in vivo
How it was run: (§4)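 Single i.v. bolus of CS-023 in saline into the foreleg saphenous vein of dogs at 5, 10 or 25 mg/kg; serial blood from the same vein. Plasma separated at 4°C, mixed 1:1 with 500 mM MOPS pH 6.0 containing internal standard, and analysed by two-column HPLC with UV at 304 nm; linear 1–500 µg/ml. kel from log-linear terminal slope, t1/2 = 0.693/kel; AUC by trapezoids plus Clast/kel; CL = dose/AUC; Vss = CL × MRT. n=3.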

[11] = Half life in dog at 10 mg/kg, iv; assay type: ADME, organism-based, Canis lupus familiaris; set-up: dose 10 mg/kg, route intravenous; settings: in vivo; how it was run: as §4
[12] = Half life in dog at 25 mg/kg, iv; assay type: ADME, organism-based, Canis lupus familiaris; set-up: dose 25 mg/kg, route intravenous; settings: in vivo; how it was run: as §4
[13] = AUC (0-inf) in rat at 10 mg/kg, iv; assay type: ADME, organism-based; set-up: dose 10 mg/kg, route intravenous, time infinity; settings: plasma; how it was run: as §3
[14] = AUC (0-inf) in rat at 25 mg/kg, iv; assay type: ADME, organism-based; set-up: time infinity, dose 25 mg/kg, route intravenous; settings: plasma; how it was run: as §3
[15] = AUC (0-inf) in rat at 50 mg/kg, iv; assay type: ADME, organism-based; set-up: time infinity, dose 50 mg/kg, route intravenous; settings: plasma; how it was run: as §3
[16] = AUC (0-inf) in dog at 5 mg/kg, iv; assay type: ADME, organism-based, Canis lupus familiaris; set-up: time infinity, dose 5 mg/kg, route intravenous; settings: plasma; how it was run: as §4
[17] = AUC (0-inf) in dog at 10 mg/kg, iv; assay type: ADME, organism-based, Canis lupus familiaris; set-up: dose 10 mg/kg, route intravenous, time infinity; settings: plasma; how it was run: as §4
[18] = AUC (0-inf) in dog at 25 mg/kg, iv; assay type: ADME, organism-based, Canis lupus familiaris; set-up: time infinity, dose 25 mg/kg, route intravenous; settings: plasma; how it was run: as §4
[19] = Clearance in rat at 10 mg/kg, iv; assay type: ADME, organism-based; set-up: dose 10 mg/kg, route intravenous; settings: in vivo; how it was run: as §3
[20] = Clearance in rat at 25 mg/kg, iv; assay type: ADME, organism-based; set-up: dose 25 mg/kg, route intravenous; settings: in vivo; how it was run: as §3
[21] = Clearance in rat at 50 mg/kg, iv; assay type: ADME, organism-based; set-up: dose 50 mg/kg, route intravenous; settings: in vivo; how it was run: as §3
[22] = Clearance in dog at 5 mg/kg, iv; assay type: ADME, organism-based, Canis lupus familiaris; set-up: dose 5 mg/kg, route intravenous; settings: in vivo; how it was run: as §4
[23] = Clearance in dog at 10 mg/kg, iv; assay type: ADME, organism-based, Canis lupus familiaris; set-up: dose 10 mg/kg, route intravenous; settings: in vivo; how it was run: as §4
[24] = Clearance in dog at 25 mg/kg, iv; assay type: ADME, organism-based, Canis lupus familiaris; set-up: dose 25 mg/kg, route intravenous; settings: in vivo; how it was run: as §4
[25] = Volume of distribution at steady state in rat at 10 mg/kg, iv; assay type: ADME, organism-based; set-up: dose 10 mg/kg, route intravenous; settings: in vivo, read-out: Vss
How it was run: (§5)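 Rats dosed once by tail-vein bolus of CS-023 in saline; blood drawn serially from the jugular vein and plasma separated at 4°C. Plasma mixed 1:1 with 500 mM MOPS pH 6.0 containing p-acetamidophenol internal standard and assayed by HPLC with UV at 304 nm (linear 1 to 500 µg/ml). Vss = CL (dose/AUC0-∞) × mean residence time.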

[26] = Volume of distribution at steady state in rat at 25 mg/kg, iv; assay type: ADME, organism-based; set-up: dose 25 mg/kg, route intravenous; settings: in vivo, read-out: Vss; how it was run: as §5
[27] = Volume of distribution at steady state in rat at 50 mg/kg, iv; assay type: ADME, organism-based; set-up: dose 50 mg/kg, route intravenous; settings: in vivo, read-out: Vss; how it was run: as §5
[28] = Volume of distribution at steady state in dog at 5 mg/kg, iv; assay type: ADME, organism-based, Canis lupus familiaris; set-up: dose 5 mg/kg, route intravenous; settings: in vivo, read-out: Vss; how it was run: as §4
[29] = Volume of distribution at steady state in dog at 10 mg/kg, iv; assay type: ADME, organism-based, Canis lupus familiaris; set-up: dose 10 mg/kg, route intravenous; settings: in vivo, read-out: Vss; how it was run: as §4
[30] = Volume of distribution at steady state in dog at 25 mg/kg, iv; assay type: ADME, organism-based, Canis lupus familiaris; set-up: dose 25 mg/kg, route intravenous; settings: in vivo, read-out: Vss; how it was run: as §4
Macaca fascicularis [31] = assay: Half life in monkey at 5 mg/kg, iv; settings: cynomolgus monkey, in vivo
Macaca fascicularis [32] = assay: Clearance in monkey at 5 mg/kg, iv; settings: cynomolgus monkey, in vivo
Macaca fascicularis [33] = assay: Half life in monkey at 10 mg/kg, iv; settings: cynomolgus monkey, in vivo
Macaca fascicularis [34] = assay: Half life in monkey at 25 mg/kg, iv; settings: cynomolgus monkey, in vivo
Macaca fascicularis [35] = assay: Clearance in monkey at 10 mg/kg, iv; settings: cynomolgus monkey, in vivo
Macaca fascicularis [36] = assay: Clearance in monkey at 25 mg/kg, iv; settings: cynomolgus monkey, in vivo
Macaca fascicularis [37] = assay: AUC (0-inf) in monkey at 5 mg/kg, iv; settings: cynomolgus monkey, plasma
Macaca fascicularis [38] = assay: AUC (0-inf) in monkey at 10 mg/kg, iv; settings: cynomolgus monkey, plasma
Macaca fascicularis [39] = assay: AUC (0-inf) in monkey at 25 mg/kg, iv; settings: cynomolgus monkey, plasma
Macaca fascicularis [40] = species on record: Macaca fascicularis; assay: Protein binding in monkey serum at 20 ug/ml; settings: cynomolgus monkey, read-out: PPB (converted)
Macaca fascicularis [41] = species on record: Macaca fascicularis; assay: Protein binding in monkey serum at 100 ug/ml; settings: cynomolgus monkey, read-out: PPB (converted)
Macaca fascicularis [42] = assay: Volume of distribution at steady state in monkey at 5 mg/kg, iv; settings: cynomolgus monkey, in vivo, read-out: Vss
Macaca fascicularis [43] = assay: Volume of distribution at steady state in monkey at 25 mg/kg, iv; settings: cynomolgus monkey, in vivo, read-out: Vss
Macaca fascicularis [44] = assay: Volume of distribution at steady state in monkey at 10 mg/kg, iv; settings: cynomolgus monkey, in vivo, read-out: Vss

## C[C@@H](O)[C@H]1C(=O)N2C(C(=O)O)=C(S[C@H]3C[C@@H](C(=O)N4CC[C@H](NC(=O)CNC(=N)N)C4)N(C)C3)[C@H](C)[C@H]12 [TOMOPENEM]
Rattus norvegicus [1]
  Activity: 29.6%
Rattus norvegicus [2]
  Activity: 3.1%
[3]
  fraction unbound at 20 ug/ml: 0.95
[4]
  fraction unbound at 100 ug/ml: 0.941
[5]
  fraction unbound at 20 ug/ml: 0.91
[6]
  fraction unbound at 100 ug/ml: 0.946
[7]
  half-life: 9.6 min
[8]
  half-life: 11.4 min
[9]
  half-life: 12 min
[10]
  half-life: 45 min
[11]
  half-life: 45 min
[12]
  half-life: 52.8 min
[13]
  AUC(0-inf): 10200 ng·h/mL
[14]
  AUC(0-inf): 28400 ng·h/mL
[15]
  AUC(0-inf): 55000 ng·h/mL
[16]
  AUC(0-inf): 18800 ng·h/mL
[17]
  AUC(0-inf): 39900 ng·h/mL
[18]
  AUC(0-inf): 129000 ng·h/mL
[19]
  clearance: 16.9 mL/min/kg
[20]
  clearance: 15.1 mL/min/kg
[21]
  clearance: 15.2 mL/min/kg
[22]
  clearance: 4.44 mL/min/kg
[23]
  clearance: 4.19 mL/min/kg
[24]
  clearance: 3.26 mL/min/kg
[25]
  Vd: 0.199 L/kg
[26]
  Vd: 0.218 L/kg
[27]
  Vd: 0.22 L/kg
[28]
  Vd: 0.269 L/kg
[29]
  Vd: 0.259 L/kg
[30]
  Vd: 0.228 L/kg
Macaca fascicularis [31]
  half-life: 79.2 min
Macaca fascicularis [32]
  clearance: 1.76 mL/min/kg
Macaca fascicularis [33]
  half-life: 83.4 min
Macaca fascicularis [34]
  half-life: 86.4 min
Macaca fascicularis [35]
  clearance: 1.62 mL/min/kg
Macaca fascicularis [36]
  clearance: 1.73 mL/min/kg
Macaca fascicularis [37]
  AUC(0-inf): 48600 ng·h/mL
Macaca fascicularis [38]
  AUC(0-inf): 104000 ng·h/mL
Macaca fascicularis [39]
  AUC(0-inf): 244000 ng·h/mL
Macaca fascicularis [40]
  fraction unbound at 20 ug/ml: 0.844
Macaca fascicularis [41]
  fraction unbound at 100 ug/ml: 0.849
Macaca fascicularis [42]
  Vd: 0.176 L/kg
Macaca fascicularis [43]
  Vd: 0.184 L/kg
Macaca fascicularis [44]
  Vd: 0.172 L/kg
